Results: ChEMBL document CHEMBL4177600, “Identification of novel PI3K inhibitors through a scaffold hopping strategy” (Bioorg Med Chem Lett, 2017)
Converted amounts (≈) assume the structure as drawn.

Legend:
[1] = Half-life in BALB-C mouse at 8 mg/kg, po by LC-MS/MS analysis; assay type: ADME, organism-based; conditions: in vivo
Outline: (§1)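 BALB-C mice dosed IV (10% NMP/50% PEG300/40% saline) or PO (10% NMP/90% PEG300). Plasma sampled at 6 (IV) or 8 (PO) time points; compound measured by LC/MS/MS. Parameters from bicompartmental model fit; each value is the mean of 3 independent samples.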

[2] = biological target: CYP3A4 (Homo sapiens, UniProt P08684); assay: Inhibition of CYP3A4 (unknown origin) at 10 uM relative to control; assay type: ADME
Outline: (§2)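 CYP1A2, 2C9, 2C19, 2D6 and 3A4 inhibition measured at 10 µM test compound in duplicate; percent inhibition reported.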

[3] = Stability in mouse liver microsomes assessed as parent compound remaining at 0.5 uM after 30 mins by LC-MS/MS analysis; assay type: ADME, microsome; conditions: read-out: Stability
Outline: (§3)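 Single time-point stability assay: 0.5 µM compound, 0.5 mg/ml human or mouse liver microsomes in 0.1 M potassium phosphate pH 7.4, with NADPH-regenerating system, 30 min at 37 °C with shaking. Reaction quenched with acetonitrile/0.1% formic acid and centrifuged; supernatant analysed by LC-MS/MS. Reported as percent remaining; duplicates.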

[4] = AUC (infinity) in BALB-C mouse at 8 mg/kg, po by LC-MS/MS analysis; assay type: ADME, organism-based; parameters: dose 8 mg/kg, route oral, time infinity; conditions: in vivo; outline: as §1
[5] = biological target: CYP2D6 (Homo sapiens, UniProt P10635); assay: Inhibition of CYP2D6 (unknown origin) at 10 uM relative to control; assay type: ADME; outline: as §2
[6] = AUC (infinity) in BALB-C mouse at 8 mg/kg, iv by LC-MS/MS analysis; assay type: ADME, organism-based; parameters: dose 8 mg/kg, time infinity, route intravenous; conditions: in vivo; outline: as §1
[7] = Stability in human liver microsomes assessed as parent compound remaining at 0.5 uM after 30 mins by LC-MS/MS analysis; assay type: ADME, microsome; conditions: read-out: Stability; outline: as §3
[8] = Kinetic solubility of the compound in phosphate buffered saline at pH 7.4 at 1 to 2 mg measured after 24 hrs by HPLC analysis; assay type: physicochemical; conditions: read-out: Kinetic_solubility
Outline: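 Solid compound (1–2 mg) in 1 mL PBS, pH 7.4, inverted in test tubes for 24 h. Samples centrifuged, supernatant analysed by HPLC with diode-array detection, with peak area compared to a standard of known concentration. LC-MS/MS used when UV signal was too low or the chromophore poor. Reported in µM.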

[9] = biological target: CYP2C19 (Homo sapiens, UniProt P33261); assay: Inhibition of CYP2C19 (unknown origin) at 10 uM relative to control; assay type: ADME; outline: as §2
[10] = Volume of distribution in BALB-C mouse at 8 mg/kg, iv by LC-MS/MS analysis; assay type: ADME, organism-based; conditions: in vivo
Outline: (§4)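 BALB-C mice dosed IV in 10% NMP/50% PEG300/40% saline or PO in 10% NMP/90% PEG300. Plasma sampled at 6 (IV) or 8 (PO) time points and quantified by LC/MS/MS. Parameters come from a bicompartmental model fit; values are means of 3 independent samples. Plasma levels were compared with AKT-P EC50 from U2OS cells converted to ng/ml.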

[11] = Clearance in BALB-C mouse at 8 mg/kg, iv by LC-MS/MS analysis; assay type: ADME, organism-based; conditions: in vivo
Outline: (§5)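 Mice (BALB-C) given IV dose in 10% NMP/50% PEG300/40% saline; plasma sampled at 6 times, levels by LC/MS/MS.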

[12] = Tmax in BALB-C mouse at 8 mg/kg, po by LC-MS/MS analysis; assay type: ADME, organism-based; conditions: in vivo; outline: as §4
[13] = Oral bioavailability in BALB-C mouse at 8 mg/kg by LC-MS/MS analysis; assay type: ADME, organism-based; conditions: in vivo; outline: as §4
[14] = Permeability of the compound at 300 uL after 5 hrs by PAMPA; assay type: ADME; conditions: read-out: permeability
Outline: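 Pre-coated PAMPA plates with a tri-layer phospholipid membrane. Donor held compound in PBS at the highest concentration soluble in PBS; acceptor was PBS. Incubated 5 h at room temperature, with propranolol and sorafenib (10 µM) as high and low permeability controls. Donor and acceptor concentrations measured by LC-MS/MS; Pe (10^-6 cm/s) calculated from acceptor/equilibrium concentrations, 0.3 cm² area and well volumes.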

[15] = biological target: Serine/threonine-protein kinase mTOR (Homo sapiens, UniProt P42345); assay: Inhibition of recombinant human GST-tagged mTOR catalytic domain (1360 to 2549 residues) expressed in baculovirus expression system by AlexaFluor647-labeled kinase tracer 314 based LanthaScreen assay
[16] = Cmax in BALB-C mouse at 8 mg/kg, po by LC-MS/MS analysis; assay type: ADME, organism-based; parameters: dose 8 mg/kg, route oral; conditions: in vivo; outline: as §1
[17] = Half-life in BALB-C mouse at 8 mg/kg, iv by LC-MS/MS analysis; assay type: ADME, organism-based; conditions: in vivo; outline: as §1
[18] = tested on: Mus musculus; assay: Clearance in BALB-C mouse at 8 mg/kg, iv by LC-MS/MS analysis relative to hepatic blood flow; assay type: ADME, organism-based; conditions: in vivo
[19] = biological target: CYP2C9 (Homo sapiens, UniProt P11712); assay: Inhibition of CYP2C9 (unknown origin) at 10 uM relative to control; assay type: ADME; outline: as §2
[20] = biological target: T1, CYP1A2 (Homo sapiens, UniProt P05177); assay: Inhibition of CYP1A2 (unknown origin) at 10 uM relative to control; assay type: ADME; outline: as §2
T1 sequence (P05177 whole entry): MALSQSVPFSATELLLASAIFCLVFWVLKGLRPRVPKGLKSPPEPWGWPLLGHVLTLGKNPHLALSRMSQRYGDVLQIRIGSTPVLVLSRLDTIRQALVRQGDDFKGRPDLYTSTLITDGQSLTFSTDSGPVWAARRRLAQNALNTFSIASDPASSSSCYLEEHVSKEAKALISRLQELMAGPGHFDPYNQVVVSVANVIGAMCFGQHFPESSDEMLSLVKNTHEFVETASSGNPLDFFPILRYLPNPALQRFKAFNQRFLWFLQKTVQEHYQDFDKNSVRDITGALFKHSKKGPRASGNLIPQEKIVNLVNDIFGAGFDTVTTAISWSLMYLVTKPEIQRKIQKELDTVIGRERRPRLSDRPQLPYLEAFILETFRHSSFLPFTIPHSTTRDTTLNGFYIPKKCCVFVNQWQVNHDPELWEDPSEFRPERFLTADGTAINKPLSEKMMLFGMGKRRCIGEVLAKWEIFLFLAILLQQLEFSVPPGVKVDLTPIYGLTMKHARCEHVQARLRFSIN

[21] = AUC (infinity) in BALB-C mouse at 10 mg/kg, po by LC-MS/MS analysis; assay type: ADME, organism-based; parameters: dose 10 mg/kg, time infinity, route oral; conditions: in vivo; outline: as §1
[22] = Volume of distribution in BALB-C mouse at 5 mg/kg, iv by LC-MS/MS analysis; assay type: ADME, organism-based; conditions: in vivo; outline: as §4
[23] = Half-life in BALB-C mouse at 10 mg/kg, po by LC-MS/MS analysis; assay type: ADME, organism-based; conditions: in vivo; outline: as §1
[24] = biological target: PI3-kinase p110-delta/p85-alpha (Homo sapiens, UniProt O00329); assay: Inhibition of recombinant human full-length N-terminal His6-tagged p110delta/human full-length p85alpha expressed in baculovirus infected Sf21 insect cells using PIP2 as substrate by HTRF assay; conditions: read-out: Ki(app)
[25] = tested on: Mus musculus; assay: Clearance in BALB-C mouse at 5 mg/kg, iv by LC-MS/MS analysis relative to hepatic blood flow; assay type: ADME, organism-based; conditions: in vivo
[26] = Oral bioavailability in BALB-C mouse at 10 mg/kg by LC-MS/MS analysis; assay type: ADME, organism-based; conditions: in vivo; outline: as §4
[27] = Tmax in BALB-C mouse at 10 mg/kg, po by LC-MS/MS analysis; assay type: ADME, organism-based; conditions: in vivo; outline: as §4
[28] = Clearance in BALB-C mouse at 5 mg/kg, iv by LC-MS/MS analysis; assay type: ADME, organism-based; conditions: in vivo; outline: as §5
[29] = biological target: PI3-kinase p110-alpha/p85-alpha (Homo sapiens, UniProt P42336); assay: Inhibition of full-length human P110alpha (1 to 1068 residues)/N-terminal GST-fused p85alpha (1 to 724 residues) expressed in baculovirus expression system by ADP Hunter assay; conditions: read-out: Ki(app)
[30] = Cmax in BALB-C mouse at 10 mg/kg, po by LC-MS/MS analysis; assay type: ADME, organism-based; parameters: dose 10 mg/kg, route oral; conditions: in vivo; outline: as §1
[31] = Inhibition of PI3K in serum-stimulated human U2OS cells assessed as decrease in AKT1 phosphorylation at S473 by C-ELISA; assay type: cell-based
Outline: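 U2OS osteosarcoma cells grown in 0.1% FBS, then serum-stimulated; endogenous phospho-Akt1 (Ser473) quantified by cell ELISA with chemiluminescent substrate. EC50 from sigmoid dose-response fit; two independent experiments in duplicate.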

[32] = biological target: PI3K p110 beta/p85 alpha (Homo sapiens, UniProt P42338); assay: Inhibition of p110beta/85alpha (unknown origin) using PIP2 as substrate by HTRF assay; assay type: protein-complex assay; conditions: read-out: Ki(app)
[33] = tested on: Mus musculus; assay: Time at which plasma concentration stays above cellular EC50 for inhibition of AKT phosphorylation in BALB-C mouse at 10 mg/kg, po measured up to 24 hrs by LC-MS/MS analysis; assay type: organism-based; conditions: in vivo; outline: as §4
[34] = AUC (infinity) in BALB-C mouse at 5 mg/kg, iv by LC-MS/MS analysis; assay type: ADME, organism-based; parameters: dose 5 mg/kg, time infinity, route intravenous; conditions: in vivo; outline: as §1
[35] = Half-life in BALB-C mouse at 5 mg/kg, iv by LC-MS/MS analysis; assay type: ADME, organism-based; conditions: in vivo; outline: as §1
[36] = biological target: Phosphatidylinositol 4,5-bisphosphate 3-kinase catalytic subunit gamma isoform (Homo sapiens, UniProt P48736); assay: Inhibition of recombinant full-length human N-terminal His6-tagged p110gamma expressed in baculovirus infected Sf21 insect cells using PIP2 as substrate by HTRF assay; conditions: read-out: Ki(app)
[37] = biological target: Voltage-gated inwardly rectifying potassium channel KCNH2 (Homo sapiens, UniProt Q12809); assay: Inhibition of human ERG by Tracer Red dye based fluorescence polarization assay
Outline: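 hERG binding measured with Predictor hERG kit per kit instructions, read by fluorescence polarization.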

[38] = tested on: U2OS; assay: Inhibition of AKT phosphorylation in human U2OS cells

Chain of CYP2D6 (P10635 whole entry): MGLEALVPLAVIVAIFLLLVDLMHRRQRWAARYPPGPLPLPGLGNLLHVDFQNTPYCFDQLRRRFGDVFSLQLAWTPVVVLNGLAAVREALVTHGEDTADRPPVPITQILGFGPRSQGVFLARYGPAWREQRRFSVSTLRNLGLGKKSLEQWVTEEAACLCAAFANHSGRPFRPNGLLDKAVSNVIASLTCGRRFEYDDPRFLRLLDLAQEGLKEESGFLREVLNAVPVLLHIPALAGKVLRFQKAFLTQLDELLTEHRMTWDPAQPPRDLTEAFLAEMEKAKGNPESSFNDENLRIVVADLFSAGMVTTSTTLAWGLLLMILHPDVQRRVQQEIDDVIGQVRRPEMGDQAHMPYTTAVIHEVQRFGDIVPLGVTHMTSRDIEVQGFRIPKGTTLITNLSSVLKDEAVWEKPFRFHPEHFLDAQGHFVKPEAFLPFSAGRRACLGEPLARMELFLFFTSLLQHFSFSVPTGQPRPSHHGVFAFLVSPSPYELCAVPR
Chain of CYP2C9 (P11712 whole entry): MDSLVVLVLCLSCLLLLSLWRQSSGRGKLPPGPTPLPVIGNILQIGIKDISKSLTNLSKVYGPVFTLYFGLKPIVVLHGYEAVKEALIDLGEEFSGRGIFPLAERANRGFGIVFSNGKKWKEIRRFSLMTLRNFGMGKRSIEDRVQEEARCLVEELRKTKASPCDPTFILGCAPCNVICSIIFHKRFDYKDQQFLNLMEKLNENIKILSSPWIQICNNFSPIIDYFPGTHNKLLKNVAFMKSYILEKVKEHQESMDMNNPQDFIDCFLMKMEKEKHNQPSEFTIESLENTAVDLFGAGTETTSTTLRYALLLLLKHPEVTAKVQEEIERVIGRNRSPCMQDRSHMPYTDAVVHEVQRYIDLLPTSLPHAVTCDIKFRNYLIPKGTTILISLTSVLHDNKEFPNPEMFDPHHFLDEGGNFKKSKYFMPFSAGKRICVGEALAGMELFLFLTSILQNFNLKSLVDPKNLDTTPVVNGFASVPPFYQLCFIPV
Chain of CYP3A4 (P08684 whole entry): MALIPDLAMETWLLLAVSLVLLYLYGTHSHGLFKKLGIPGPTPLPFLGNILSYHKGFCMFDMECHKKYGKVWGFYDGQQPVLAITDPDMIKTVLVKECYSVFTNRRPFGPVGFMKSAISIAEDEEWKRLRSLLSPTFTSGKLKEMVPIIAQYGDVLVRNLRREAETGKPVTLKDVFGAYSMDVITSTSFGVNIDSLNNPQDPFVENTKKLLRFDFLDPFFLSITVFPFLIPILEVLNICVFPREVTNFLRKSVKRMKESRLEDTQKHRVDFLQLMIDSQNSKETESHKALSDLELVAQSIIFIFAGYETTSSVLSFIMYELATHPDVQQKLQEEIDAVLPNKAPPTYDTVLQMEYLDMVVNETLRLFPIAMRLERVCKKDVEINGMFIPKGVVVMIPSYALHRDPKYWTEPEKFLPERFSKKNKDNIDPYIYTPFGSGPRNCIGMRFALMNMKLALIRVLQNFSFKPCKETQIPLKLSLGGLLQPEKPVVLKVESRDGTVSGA
Chain of CYP2C19 (P33261 whole entry): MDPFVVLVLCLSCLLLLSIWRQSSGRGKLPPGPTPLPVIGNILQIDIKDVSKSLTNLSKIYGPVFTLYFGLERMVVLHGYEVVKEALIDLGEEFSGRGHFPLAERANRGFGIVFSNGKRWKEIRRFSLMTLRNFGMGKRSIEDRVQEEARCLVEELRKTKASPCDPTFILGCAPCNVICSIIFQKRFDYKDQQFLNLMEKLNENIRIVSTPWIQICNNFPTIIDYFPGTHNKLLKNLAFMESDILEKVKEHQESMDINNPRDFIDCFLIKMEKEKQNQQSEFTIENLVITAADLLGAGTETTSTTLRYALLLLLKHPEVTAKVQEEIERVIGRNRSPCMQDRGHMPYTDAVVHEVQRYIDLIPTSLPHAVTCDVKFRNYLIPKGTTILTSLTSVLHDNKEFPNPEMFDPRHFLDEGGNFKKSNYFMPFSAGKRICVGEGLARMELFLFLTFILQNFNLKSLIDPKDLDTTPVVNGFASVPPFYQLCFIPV
Chain of Phosphatidylinositol 4,5-bisphosphate 3-kinase catalytic subunit gamma isoform (P48736 whole entry, canonical isoform): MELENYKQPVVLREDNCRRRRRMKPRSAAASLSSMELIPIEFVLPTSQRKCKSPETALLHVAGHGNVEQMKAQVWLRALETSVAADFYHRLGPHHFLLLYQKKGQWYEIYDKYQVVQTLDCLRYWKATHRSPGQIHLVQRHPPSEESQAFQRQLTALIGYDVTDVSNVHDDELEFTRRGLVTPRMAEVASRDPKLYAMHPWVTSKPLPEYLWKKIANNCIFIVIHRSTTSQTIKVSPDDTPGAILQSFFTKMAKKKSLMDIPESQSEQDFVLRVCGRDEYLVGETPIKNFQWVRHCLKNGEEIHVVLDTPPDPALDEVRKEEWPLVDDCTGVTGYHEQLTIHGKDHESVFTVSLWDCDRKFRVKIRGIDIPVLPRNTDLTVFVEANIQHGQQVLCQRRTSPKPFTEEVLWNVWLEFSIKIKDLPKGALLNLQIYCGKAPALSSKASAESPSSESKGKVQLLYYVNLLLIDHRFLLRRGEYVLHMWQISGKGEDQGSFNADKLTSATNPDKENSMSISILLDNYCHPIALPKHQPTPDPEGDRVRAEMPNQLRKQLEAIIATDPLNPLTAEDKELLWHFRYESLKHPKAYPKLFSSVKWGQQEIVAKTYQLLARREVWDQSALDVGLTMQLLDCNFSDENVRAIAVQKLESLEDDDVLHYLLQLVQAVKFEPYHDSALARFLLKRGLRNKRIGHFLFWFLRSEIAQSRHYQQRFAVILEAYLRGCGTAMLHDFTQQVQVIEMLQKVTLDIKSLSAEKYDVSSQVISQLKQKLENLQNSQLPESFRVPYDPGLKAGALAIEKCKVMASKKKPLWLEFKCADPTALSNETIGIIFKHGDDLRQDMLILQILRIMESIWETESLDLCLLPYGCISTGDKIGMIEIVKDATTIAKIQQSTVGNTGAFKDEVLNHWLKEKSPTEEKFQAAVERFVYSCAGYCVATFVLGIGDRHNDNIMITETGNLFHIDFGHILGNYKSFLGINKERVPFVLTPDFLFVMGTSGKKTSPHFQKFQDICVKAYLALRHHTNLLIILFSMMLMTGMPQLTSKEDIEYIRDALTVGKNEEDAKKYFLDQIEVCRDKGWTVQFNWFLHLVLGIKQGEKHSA
Chain of Voltage-gated inwardly rectifying potassium channel KCNH2 (Q12809 whole entry): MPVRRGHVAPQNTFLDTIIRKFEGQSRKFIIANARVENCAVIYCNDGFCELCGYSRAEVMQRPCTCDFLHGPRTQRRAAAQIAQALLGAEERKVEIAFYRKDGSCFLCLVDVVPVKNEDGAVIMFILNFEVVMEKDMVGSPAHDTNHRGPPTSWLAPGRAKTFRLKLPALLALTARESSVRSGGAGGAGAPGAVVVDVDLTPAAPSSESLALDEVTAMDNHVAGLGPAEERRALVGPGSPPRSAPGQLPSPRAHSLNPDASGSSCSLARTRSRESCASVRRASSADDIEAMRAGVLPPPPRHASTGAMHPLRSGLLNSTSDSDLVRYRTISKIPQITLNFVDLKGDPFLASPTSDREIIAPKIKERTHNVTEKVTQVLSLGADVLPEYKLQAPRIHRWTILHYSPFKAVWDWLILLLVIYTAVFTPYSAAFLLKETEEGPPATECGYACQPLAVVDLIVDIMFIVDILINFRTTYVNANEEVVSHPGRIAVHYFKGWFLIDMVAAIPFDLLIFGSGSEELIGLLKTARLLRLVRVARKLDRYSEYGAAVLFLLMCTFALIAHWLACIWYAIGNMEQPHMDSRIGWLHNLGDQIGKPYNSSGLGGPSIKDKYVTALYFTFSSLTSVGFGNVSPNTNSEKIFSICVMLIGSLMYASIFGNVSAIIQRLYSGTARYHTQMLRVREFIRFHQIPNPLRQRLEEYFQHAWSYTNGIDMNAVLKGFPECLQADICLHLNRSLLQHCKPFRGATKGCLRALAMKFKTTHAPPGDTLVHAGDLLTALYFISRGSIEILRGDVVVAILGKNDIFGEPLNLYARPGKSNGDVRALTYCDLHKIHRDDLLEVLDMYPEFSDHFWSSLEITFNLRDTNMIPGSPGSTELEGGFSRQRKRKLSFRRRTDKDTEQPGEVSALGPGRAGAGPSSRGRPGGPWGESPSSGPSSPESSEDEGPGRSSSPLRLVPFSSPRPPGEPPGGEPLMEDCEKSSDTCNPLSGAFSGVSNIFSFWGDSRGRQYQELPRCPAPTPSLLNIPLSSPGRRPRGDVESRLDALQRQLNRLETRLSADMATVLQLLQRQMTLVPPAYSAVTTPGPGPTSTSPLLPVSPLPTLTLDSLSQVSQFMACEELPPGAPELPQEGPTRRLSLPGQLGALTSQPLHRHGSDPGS

## CS(=O)(=O)N1CCN(Cc2cn3cc(-c4cnc(N)nc4)nc(N4CCOCC4)c3n2)CC1
[1]
  half-life: 8.38 h
[2]
  inhibition at 10 µM: < 25%
[3]
  remaining at 0.5 h, 0.5 µM: 100%
[4]
  AUC(0-inf): 12600 ng·h/mL
[5]
  inhibition at 10 µM: < 25%
[6]
  AUC(0-inf): 14200 ng·h/mL
[7]
  remaining at 0.5 h, 0.5 µM: 100%
[8]
  solubility kinetic at 24 h: 50 µM (≈ 23.7 µg/mL)
[9]
  inhibition at 10 µM: < 25%
[10]
  Vd: 0.8 L/kg
[11]
  clearance: 9.33 mL/min/kg
[12]
  Tmax: 1 h
[13]
  bioavailability: 88.6%
[14]
  Papp at 5 h: 0.26 ×10⁻⁶ cm/s
[15]
  IC50: 4880 nM
[16]
  Cmax: 1130 ng/mL
[17]
  half-life: 1.36 h
[18]
  CL: < 50%
[19]
  inhibition at 10 µM: < 25%
[20]
  inhibition at 10 µM: < 25%

## CS(=O)(=O)N1CCN(Cc2cc3c(N4CCOCC4)nc(-c4cnc(N)nc4)c(Cl)n3n2)CC1
[21]
  AUC(0-inf): 6980 ng·h/mL
[2]
  inhibition at 10 µM: < 25%
[3]
  remaining at 0.5 h, 0.5 µM: 100%
[22]
  Vd: 1.24 L/kg
[23]
  half-life: 3.22 h
[24]
  Ki: 8.4 nM
[5]
  inhibition at 10 µM: < 25%
[25]
  CL: < 50%
[26]
  bioavailability: 43.1%
[27]
  Tmax: 0.5 h
[28]
  clearance: 12.5 mL/min/kg
[29]
  Ki: 2.1 nM
[7]
  remaining at 0.5 h, 0.5 µM: 100%
[8]
  solubility kinetic at 24 h: 100 µM (≈ 50.8 µg/mL)
[9]
  inhibition at 10 µM: < 25%
[30]
  Cmax: 1370 ng/mL
[31]
  EC50: 34.5 nM
[32]
  Ki: 71.9 nM
[33]
  Time: > 12 h
[34]
  AUC(0-inf): 8100 ng·h/mL
[35]
  half-life: 0.61 h
[36]
  Ki: 16.7 nM
[14]
  Papp at 5 h: 1.51 ×10⁻⁶ cm/s
[15]
  IC50: 5410 nM
[19]
  inhibition at 10 µM: < 25%
[20]
  inhibition at 10 µM: < 25%
[37]
  IC50: > 30000 nM
[38]
  EC50: 0.01753 µg/mL (≈ 0.0345 µM)
